pIC50: −log10 of the molar value.
Tests used:
[1] = Efflux ratio of permeability in MDCK cells; assay type: ADME, cell-based, Canis lupus familiaris; conditions: dog
How it was run: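 Efflux ratio taken as […] transport across P-glycoprotein-expressing MDCK cells.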

[2] = Apparent permeability of the compound in MDCK cells; assay type: ADME, cell-based, Canis lupus familiaris; conditions: dog
[3] = Drug level in CSF of Sprague-Dawley rat at 10 mg/kg, po after 4 hrs by ES-UPLC analysis; assay type: ADME, organism-based, Cerebrospinal fluid; conditions: read-out: Drug uptake
How it was run: (§1)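 Sprague Dawley rats given 10 mg/kg po; CSF, plasma and brain collected at 4 h. Drug measured in CSF; free plasma and brain levels computed from total levels using plasma protein and brain tissue binding fractions. Free CSF derived from CSF binding by equilibrium dialysis with pooled rat CSF. Ratios taken from these values.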

[4] = Ratio of unbound drug level in CSF of Sprague-Dawley rat to unbound plasma concentration in Sprague-Dawley rat at 10 mg/kg, po after 4 hrs by ES-UPLC analysis; assay type: ADME, organism-based; conditions: CSF and plasma; how it was run: as §1
[5] = system: Rattus norvegicus; test: In vivo inhibition of COMT in Sprague-Dawley rat assessed as DOPAC levels in CSF at 10 mg/kg, po measured at 4 hrs post dose by LC-MS analysis relative to control; assay type: functional
How it was run: (§2)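 Male Sprague Dawley rats (176–200 g on arrival) dosed orally at 10 mg/kg in Tween80/antifoam/methylcellulose suspension, 10 mL/kg, vehicle group as control (n=5–10). At 4 h under isoflurane, CSF drawn from cisterna magna. HVA and DOPAC quantified by LC-MS against standards in 0.01 M perchloric acid/aCSF with d5 internal standards. Reported as % of vehicle.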

[6] = Drug uptake in brain of C57BL/6J mouse at 10 mg/kg, ip measured at 1 hr post dose; assay type: ADME, organism-based; conditions: C57BL/6J, brain, read-out: Drug uptake
How it was run: (§3)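 Male C57BL/6J mice (8 weeks), single ip injection of 10 mg/kg suspended in 0.1% Tween80/0.1% antifoam/1% methylcellulose at 10 mL/kg. Two mice per timepoint; at 1 h, plasma separated at 4 °C and brain homogenized in 4 volumes PBS pH 7.4. Total brain and plasma levels measured.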

[7] = Protein binding in CSF of Sprague-Dawley rat at 2 uM by equilibrium dialysis; assay type: ADME, tissue-based, Cerebrospinal fluid; conditions: read-out: PB (converted)
How it was run: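 Binding in pooled rat CSF measured by equilibrium dialysis at 2 µM test concentration.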

[8] = system: Rattus norvegicus; test: Oral bioavailability in rat at 3/10 mg/kg; assay type: ADME, organism-based; conditions: in vivo
How it was run: (§4)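 Rat pharmacokinetics after a 1 mpk iv dose (n=3) and a 3 or 10 mpk oral dose (n=3).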

[9] = biological target: T1, Catechol O-methyltransferase (Rattus norvegicus, UniProt P22734); test: Inhibition of c-terminal hexa-His tagged rat MB-COMT expressed in HEK293 cell membrane homogenate using norepinephrine as substrate after 1 hr in presence of SAM by MTase glo methyltransferase assay
T1 sequence (P22734 whole entry): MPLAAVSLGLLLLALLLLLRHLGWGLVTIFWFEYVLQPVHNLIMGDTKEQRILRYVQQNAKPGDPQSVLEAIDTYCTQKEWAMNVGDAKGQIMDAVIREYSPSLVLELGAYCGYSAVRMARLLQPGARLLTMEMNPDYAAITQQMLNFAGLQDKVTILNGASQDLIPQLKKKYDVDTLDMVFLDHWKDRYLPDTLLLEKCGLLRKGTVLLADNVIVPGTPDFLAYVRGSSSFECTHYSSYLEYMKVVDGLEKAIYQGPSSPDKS
How it was run: (§5)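 Membrane homogenate of HEK293 cells expressing C-terminal His6 MB-COMT (human about 7 ng, rat about 4 ng per well, protein by Bradford […]). 20 µM SAM and 7 µM norepinephrine in 50 mM Tris, 5–10 mM MgCl2, 2.5 mM DTT, pH 6.9, final DMSO 1.5%. 1 h at 37 °C, then MTase-Glo luminescence. […] 4-parameter IC50 fit; triplicate points, three experiments.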

[10] = biological target: T2, Catechol O-methyltransferase (Homo sapiens, UniProt P21964); test: Inhibition of c-terminal hexa-His tagged human S-COMT expressed in HEK293-6E cell membrane homogenate using 7,8-dihydroxy-4-methylcoumarin as substrate after 1 hr in presence of SAM by MTase glo methyltransferase assay
T2 sequence (P21964 whole entry): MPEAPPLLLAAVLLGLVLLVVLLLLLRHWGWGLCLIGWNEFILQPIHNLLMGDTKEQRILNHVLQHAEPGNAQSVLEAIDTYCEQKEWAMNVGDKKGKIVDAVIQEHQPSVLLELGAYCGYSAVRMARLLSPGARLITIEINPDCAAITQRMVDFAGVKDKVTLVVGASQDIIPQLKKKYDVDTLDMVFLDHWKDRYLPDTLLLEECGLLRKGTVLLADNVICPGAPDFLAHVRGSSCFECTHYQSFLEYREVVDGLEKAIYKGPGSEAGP
How it was run: (§6)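 His6-tagged S-COMT (human or rat), expressed in 293-6E cells and purified by Ni-NTA and size exclusion, 1 ng per well. 20 µM SAM and 10 µM 7,8-dihydroxy-4-methylcoumarin in pH 6.9 Tris/MgCl2/DTT buffer, 1.5% DMSO. 1 h at 37 °C, then MTase-Glo luminescence read against a SAH standard curve. […] 4-parameter IC50; triplicate wells, three runs.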

[11] = biological target: T1, Catechol O-methyltransferase; test: Inhibition of c-terminal hexa-His tagged rat S-COMT expressed in HEK293-6E cell membrane homogenate using 7,8-dihydroxy-4-methylcoumarin as substrate after 1 hr in presence of SAM by MTase glo methyltransferase assay; how it was run: as §6
[12] = Ratio of drug level in CSF of Sprague-Dawley rat to unbound brain concentration in Sprague-Dawley rat at 10 mg/kg, po after 4 hrs by ES-UPLC analysis; assay type: ADME, organism-based; conditions: in vivo; how it was run: as §1
[13] = biological target: T2, Catechol O-methyltransferase; test: Inhibition of c-terminal hexa-His tagged human MB-COMT expressed in HEK293 cell membrane homogenate using norepinephrine as substrate after 1 hr in presence of SAM by MTase glo methyltransferase assay; how it was run: as §5
[14] = Unbound drug level in brain of Sprague-Dawley rat at 10 mg/kg, po after 4 hrs by ES-UPLC analysis; assay type: ADME, organism-based; conditions: in vivo; how it was run: as §1
[15] = Clearance in rat hepatocytes assessed as per million cells; assay type: ADME, cell-based, Hepatocyte; conditions: read-out: CLH
[16] = system: Rattus norvegicus; test: Volume of distribution at steady state in rat at 1 mg/kg, iv or 3/10 mg/kg, po; assay type: ADME, organism-based; conditions: in vivo; how it was run: as §4
[17] = Ratio of drug level in CSF of Sprague-Dawley rat to unbound plasma concentration in Sprague-Dawley rat at 10 mg/kg, po after 4 hrs by ES-UPLC analysis; assay type: ADME, organism-based; conditions: in vivo; how it was run: as §1
[18] = Half life in rat at 1 mg/kg, iv or 3/10 mg/kg, po; assay type: ADME, organism-based; conditions: in vivo; how it was run: as §4
[19] = system: Rattus norvegicus; test: In vivo inhibition of COMT in Sprague-Dawley rat assessed as HVA levels in CSF at 10 mg/kg, po measured at 4 hrs post dose by LC-MS analysis relative to control; assay type: functional; set-up: scale not given: the % may be the effect or the level left; how it was run: as §2
[20] = Unbound plasma concentration in Sprague-Dawley rat 10 mg/kg, po after 4 hrs by ES-UPLC analysis; assay type: ADME, organism-based; conditions: in vivo; how it was run: as §1
[21] = Plasma concentration C57BL/6J mouse at 10 mg/kg, ip measured at 1 hr post dose; assay type: ADME, organism-based; how it was run: as §3
[22] = Fraction unbound in rat plasma by equilibrium dialysis; assay type: ADME, cell-free
How it was run: (§7)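 Percent free drug in mouse or rat plasma, measured by equilibrium dialysis.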

[23] = Drug level in CSF of Sprague-Dawley rat at 15 mg/kg, ip after 4 hrs by ES-UPLC analysis; assay type: ADME, organism-based, Cerebrospinal fluid; conditions: in vivo, BLD = below limit of detection
[24] = Unbound drug level in brain of Sprague-Dawley rat at 15 mg/kg, ip after 4 hrs by ES-UPLC analysis; assay type: ADME, organism-based; conditions: in vivo, BLD = below limit of detection
[25] = Unbound plasma concentration in Sprague-Dawley rat 15 mg/kg, ip after 4 hrs by ES-UPLC analysis; assay type: ADME, organism-based; conditions: in vivo
[26] = Fraction unbound in rat brain by equilibrium dialysis; assay type: ADME, tissue-based
How it was run: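 Percent free drug in rat brain tissue, measured by equilibrium dialysis.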

[27] = Fraction unbound in mouse plasma by equilibrium dialysis; assay type: ADME, cell-free; how it was run: as §7
[28] = Substrate activity at P-glycoprotein (unknown origin); assay type: ADME; conditions: human
[29] = biological target: ATP-binding cassette sub-family C member 2 (Homo sapiens, UniProt Q92887); test: Inhibition of MRP2 (unknown origin)
Chain of ATP-binding cassette sub-family C member 2 (Q92887 whole entry): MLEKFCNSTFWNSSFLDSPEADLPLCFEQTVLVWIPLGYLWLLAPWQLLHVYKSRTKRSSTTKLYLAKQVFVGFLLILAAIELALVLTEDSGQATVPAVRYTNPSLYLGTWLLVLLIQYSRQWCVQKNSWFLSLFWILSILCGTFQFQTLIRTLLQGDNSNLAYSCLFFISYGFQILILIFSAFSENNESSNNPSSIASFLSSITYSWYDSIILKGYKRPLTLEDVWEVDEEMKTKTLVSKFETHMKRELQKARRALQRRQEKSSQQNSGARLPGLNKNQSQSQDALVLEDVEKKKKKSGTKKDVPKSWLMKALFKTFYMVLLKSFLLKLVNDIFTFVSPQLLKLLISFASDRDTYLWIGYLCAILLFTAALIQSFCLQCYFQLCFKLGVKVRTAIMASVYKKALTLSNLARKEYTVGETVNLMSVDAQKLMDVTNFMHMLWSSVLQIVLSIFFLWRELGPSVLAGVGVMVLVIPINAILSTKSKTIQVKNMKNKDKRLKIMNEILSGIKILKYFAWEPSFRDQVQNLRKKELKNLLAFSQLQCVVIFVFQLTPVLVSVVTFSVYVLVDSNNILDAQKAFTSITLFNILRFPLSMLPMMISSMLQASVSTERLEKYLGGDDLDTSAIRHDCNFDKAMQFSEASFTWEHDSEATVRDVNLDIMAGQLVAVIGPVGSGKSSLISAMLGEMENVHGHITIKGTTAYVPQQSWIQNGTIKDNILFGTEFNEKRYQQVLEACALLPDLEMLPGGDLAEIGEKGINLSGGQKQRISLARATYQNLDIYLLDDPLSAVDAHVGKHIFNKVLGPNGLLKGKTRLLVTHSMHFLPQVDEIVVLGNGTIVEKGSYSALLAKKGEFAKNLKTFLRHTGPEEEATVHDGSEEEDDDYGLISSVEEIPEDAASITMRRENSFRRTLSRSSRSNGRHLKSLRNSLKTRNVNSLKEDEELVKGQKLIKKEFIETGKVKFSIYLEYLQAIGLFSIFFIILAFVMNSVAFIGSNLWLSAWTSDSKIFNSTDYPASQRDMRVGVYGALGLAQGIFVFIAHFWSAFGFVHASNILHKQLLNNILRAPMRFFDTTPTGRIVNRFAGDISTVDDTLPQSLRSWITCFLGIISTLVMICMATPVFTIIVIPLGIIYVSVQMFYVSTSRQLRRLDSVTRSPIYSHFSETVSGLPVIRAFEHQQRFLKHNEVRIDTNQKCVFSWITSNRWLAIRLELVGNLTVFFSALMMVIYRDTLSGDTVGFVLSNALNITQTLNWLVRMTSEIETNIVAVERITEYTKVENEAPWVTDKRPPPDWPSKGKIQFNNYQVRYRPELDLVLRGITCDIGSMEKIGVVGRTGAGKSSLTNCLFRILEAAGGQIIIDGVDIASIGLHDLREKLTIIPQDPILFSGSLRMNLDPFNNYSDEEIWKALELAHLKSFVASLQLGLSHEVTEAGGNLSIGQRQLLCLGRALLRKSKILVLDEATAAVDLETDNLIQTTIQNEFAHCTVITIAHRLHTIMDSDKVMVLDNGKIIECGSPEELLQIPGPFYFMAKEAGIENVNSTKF

[30] = biological target: T3, Broad substrate specificity ATP-binding cassette transporter ABCG2 (Homo sapiens, UniProt Q9UNQ0); test: Inhibition of BCRP (unknown origin); assay type: ADME
T3 sequence (Q9UNQ0 whole entry): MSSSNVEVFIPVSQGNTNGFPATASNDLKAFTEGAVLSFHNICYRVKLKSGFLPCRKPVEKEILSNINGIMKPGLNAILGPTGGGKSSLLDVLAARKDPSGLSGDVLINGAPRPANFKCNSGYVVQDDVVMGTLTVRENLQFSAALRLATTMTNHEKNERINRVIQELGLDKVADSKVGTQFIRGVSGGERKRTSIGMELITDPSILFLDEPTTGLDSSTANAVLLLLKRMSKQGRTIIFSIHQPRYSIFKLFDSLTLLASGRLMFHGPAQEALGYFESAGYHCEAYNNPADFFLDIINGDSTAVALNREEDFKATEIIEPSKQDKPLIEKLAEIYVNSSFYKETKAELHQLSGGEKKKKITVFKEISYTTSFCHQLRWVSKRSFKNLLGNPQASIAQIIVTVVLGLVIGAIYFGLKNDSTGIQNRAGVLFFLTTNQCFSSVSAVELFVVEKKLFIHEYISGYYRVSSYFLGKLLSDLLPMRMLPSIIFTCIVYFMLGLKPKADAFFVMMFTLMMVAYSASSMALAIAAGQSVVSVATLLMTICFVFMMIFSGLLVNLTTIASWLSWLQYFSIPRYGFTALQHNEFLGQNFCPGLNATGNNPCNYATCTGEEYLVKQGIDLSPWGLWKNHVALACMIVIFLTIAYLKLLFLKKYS

[31] = Inhibition of P-glycoprotein (unknown origin); conditions: human

SMILES | efflux ratio [1] | concentration at 4 h [3] [nM] | Kp uu at 4 h [4] | CSF DOPAC level (% of vehicle) [5] [%] | concentration at 1 h [6] [ng/g] | fraction unbound at 2 µM [7] | F [8] [%] | pIC50 [9] | pIC50 [10] | pIC50 [11] | Ratio [12] | pIC50 [13] | Drug uptake(free) [14] [nM] | hepatocyte CLint [15] [µL/min/1e6 cells] | Vdss [16] [L/kg] | Ratio [17] | half-life [18] [min] | Activity [19] [%] | Cp(f) [20] [nM] | concentration at 1 h [21] [ng/mL] | other results
O=S(=O)(c1ccc(F)cc1)c1cc(F)c(O)c2ncccc12 | 0.7 | 127 | 1.2 | 173 | 527 | 0.47 | 100 | > 9.00 | 5.80 | < 5.00 | 16 | 8.40 | 7.7 | 15 | 3.5 | 2.6 | 270 | 86 | 48 | 5720 | Papp [2]: > 10 ×10⁻⁶ cm/s
O=S(=O)(c1cc(F)c(O)c2ncccc12)C1CCCC1 | 0.5 | 321 | 7.3 | 218 | 1910 | 0.43 | 32 | > 9.00 | 5.60 | 5.10 | 25 | 8.70 | 12.8 | 19 | 0.41 | 16.5 | 462 | 66 | 19 | 6160 | Fu [22]: 0.2
Cc1ccc(S(=O)(=O)c2cc(Cl)c(O)c3ncccc23)cc1 | 2.2 |  |  |  | 1690 |  | 45 |  | < 5.00 |  |  | 6.50 |  | 78 | 0.67 |  | 18.6 |  |  | 9780 | Papp [2]: > 10 ×10⁻⁶ cm/s
Cc1ccc(C(=O)c2cc(O)c(O)c([N+](=O)[O-])c2)cc1 [TOLCAPONE] |  |  |  |  |  |  |  |  |  |  |  |  |  |  |  |  |  |  |  |  | Drug uptake [23]: Bld; Drug uptake(free) [24]: Bld; Cp(f) [25]: 35 nM
O=S(=O)(c1ccc(O)c2ncccc12)N1CCCC1Cc1ccccc1 (configuration not stated) |  |  |  |  | 109 |  |  |  | 5.70 |  |  | 8.70 |  | 228 |  |  |  |  |  | 235 | fraction unbound [26]: 0.5; Fu [27]: 0.5
O=S(=O)(c1cc(F)c(O)c2ncccc12)N1CCCC1 | 1.2 | 157 | 3.3 | 140 | 110 | 0.49 | 73 | > 9.00 | 5.80 | 5.40 | 4.4 | 8.40 | 35 | 21 | 2.2 | 6.8 | 168 | 72 | 23 | 1820 | Activity [28]: Not Active; inhibition (INH) [29]: Not Active; inhibition (INH) [30]: Not Active; Fu [22]: 0.6; inhibition (INH) [31]: Not Active

Reference: ChEMBL document CHEMBL4152376, “Optimization of 8-Hydroxyquinolines as Inhibitors of Catechol O-Methyltransferase” (J Med Chem, 2018)
